Laboratory results published in ChEMBL document CHEMBL2384971, “Bioactive limonoid and triterpenoid constituents of Turraea pubescens” (J Nat Prod, 2013).

Experiments:
HL-60 = assay: Cytotoxicity against human HL60 cells by MTT assay; assay type: functional, cell-based
Artemia salina [1] = assay: Toxicity in brine shrimp larva assessed as corrected mortality at 100 ppm after 24 hrs by microscopic analysis relative to control; assay type: functional
Method in brief: (§1)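 Artemia salina larvae tested by a microwell method. Corrected mortality was derived from treatment-group mortality (Mt) against vehicle-control-group mortality (Mc).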

RAW264.7 [2] = assay: Cytotoxicity against mouse RAW264.7 cells at 50 uM by MTT assay; assay type: cell-based; conditions: raw264.7, 50 µM
RAW264.7 [3] = assay: Antiinflammatory activity against LPS-stimulated mouse RAW264.7 cells assessed as inhibition of NO production after 18 hrs by Griess method; assay type: functional, cell-based; conditions: RAW264.7, 18 h
Method in brief: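 RAW 264.7 murine macrophages were seeded at 2 × 10^5 cells/well in RPMI 1640 with 10% FBS at 37 °C under 5% CO2 and preincubated for 24 h. Cells were then exposed for 18 h to serial dilutions (top concentration 25 μM; DMSO solutions diluted in medium) plus 1 μg/mL LPS. Supernatants were mixed with Griess reagents A and B in triplicate and read at 570 nm after 5 min.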

Artemia salina [4] = assay: Toxicity in brine shrimp larva assessed as corrected mortality at 50 ppm after 24 hrs by microscopic analysis relative to control; assay type: functional; method in brief: as §1
Artemia salina [5] = assay: Toxicity in brine shrimp larva assessed as corrected mortality at 10 ppm after 24 hrs by microscopic analysis relative to control; assay type: functional; method in brief: as §1

Structure (SMILES) | IC50 (HL-60) [µM] | mortality at 100 ppm (Artemia salina [1]) [%] | Activity (RAW264.7 [2]) | IC50 (RAW264.7 [3]) [µM] | mortality at 50 ppm (Artemia salina [4]) [%] | mortality at 10 ppm (Artemia salina [5]) [%]
C=C1[C@@H]([C@@]2(C)C=CC(=O)C(C)(C)[C@@H]2CC(=O)OC)[C@@H](OC(C)=O)[C@H](OC(C)=O)[C@@]2(C)[C@H](c3ccoc3)C[C@H]3O[C@]132 | < 10 | < 50 | Non-toxic | > 20 | – | –
C=C1[C@@H]([C@@]2(C)C=CC(=O)C(C)(C)[C@@H]2CC(=O)OC)[C@@H](OC(C)=O)[C@H](OC(C)=O)[C@@]2(C)[C@H](C3=CC(O)OC3=O)C[C@H]3O[C@]132 (some centres not stated) | < 10 | < 50 | Non-toxic | > 20 | – | –
CC(=O)O[C@@H]1[C@H](O)[C@H]2C(C)(C)C(=O)C=C[C@]2(C)[C@H]2CC[C@]3(C)C(=CC[C@H]3c3ccoc3)[C@]12C [NIMONOL] | < 10 | – | Non-toxic | > 20 | – | –
C/C=C(\C)C(=O)O[C@H]1C[C@@H](OC(=O)CC)[C@@]2(C(=O)OC)CO[C@H]3[C@@H](O)[C@@](C)(C45OC4(C)C4C[C@H]5O[C@@H]5OC=CC45O)C4[C@]1(CO[C@]4(O)C(=O)OC)[C@@H]32 (some centres not stated) | < 10 | – | Non-toxic | > 20 | – | –
CO[C@@H]1O[C@@H]([C@@H]2OC2(C)C)C[C@H]1[C@@H]1CCC2[C@]3(C)[C@H](O)C[C@H]4C(C)(C)C(=O)C=C[C@]4(C)[C@H]3CC[C@]21C (some centres not stated) | < 10 | – | Non-toxic | > 20 | – | –
C=C1[C@@H]([C@@]2(C)C=CC(=O)C(C)(C)[C@@H]2CC(=O)OC)[C@@H](OC(C)=O)[C@H](O)[C@@]2(C)[C@H](c3ccoc3)C[C@H]3O[C@]132 [TURRAPUBIN E] | < 10 | < 50 | Non-toxic | > 20 | – | –
CCC(=O)O[C@@H]1C[C@H](OC(C)=O)[C@@]2(C)[C@H]3[C@@H](OC[C@]13C)[C@@H](O)[C@@]1(C)C3=CC[C@@H](c4ccoc4)[C@]3(C)CC[C@@H]12 | < 10 | 75.6 | Non-toxic | 18.5 | 36.3 | 0
C=C1[C@@H]2[C@@H](O[C@H]3CC(=O)C(C)(C)[C@H](CC(=O)OC)[C@]32C)[C@H](OC(C)=O)[C@@]2(C)[C@H](c3ccoc3)C[C@H]3O[C@]132 [TURRAPUBIN D] | < 10 | – | Non-toxic | > 20 | – | –
C=C1C2=CC[C@H](c3ccoc3)[C@]2(C)[C@@H](OC(C)=O)[C@H](OC(C)=O)[C@@H]1[C@@]1(C)C=CC(=O)C(C)(C)[C@@H]1CC(=O)OC [TURRAFLORIN A] | < 10 | < 50 | Non-toxic | 15.4 | – | –
CC(=O)O[C@H]1C[C@@H]2[C@@]3(C)C=CC(=O)C(C)(C)[C@@H]3C[C@@H](O)[C@@]2(C)C2=CC[C@@H](c3ccoc3)[C@@]21C | < 10 | 85 | Non-toxic | 11.9 | 83.5 | 20.6
C=C1[C@@H]([C@@]2(C)C=CC(=O)C(C)(C)[C@@H]2CC(=O)OC)[C@@H](OC(C)=O)[C@H](OC(=O)C(C)CC)[C@@]2(C)[C@H](c3ccoc3)C[C@H]3O[C@]132 (some centres not stated) | < 10 | – | Non-toxic | > 20 | – | –
C=C1[C@@H]([C@@]2(C)C=CC(=O)C(C)(C)[C@@H]2CC(=O)OC)[C@@H](OC(C)=O)[C@H](OC(=O)C(C)C)[C@@]2(C)[C@H](c3ccoc3)C[C@H]3O[C@]132 | < 10 | – | Non-toxic | > 20 | – | –
C[C@@H](C[C@@H](O)[C@H](O)C(C)(C)O)[C@@H]1CC[C@]2(C)C3=CC[C@H]4C(C)(C)[C@@H](O)CC[C@]4(C)[C@H]3CC[C@@]12C | < 10 | – | Non-toxic | > 20 | – | –
C/C=C(\C)C(=O)O[C@H]1C[C@@H](OC(=O)CC)[C@@]2(C(=O)OC)CO[C@H]3[C@H]4O[C@]5(C)[C@H]6C[C@H](OC7OC=C[C@@]76O)[C@]5(O)[C@@]4(C)C4[C@]1(CO[C@]4(O)C(=O)OC)[C@@H]32 (some centres not stated) | < 10 | – | Non-toxic | > 20 | – | –
CC(=O)O[C@H]1C[C@@H]2[C@@]3(C)CCC(=O)C(C)(C)[C@@H]3C[C@@H](O)[C@@]2(C)C2=CC[C@@H](c3ccoc3)[C@@]21C [MZIKONONE] | < 10 | 76.4 | Non-toxic | > 20 | 36.9 | 0
CCC(=O)O[C@@H]1C[C@H](OC(C)=O)[C@@]2(C)[C@@H]([C@@H](O)[C@@H](OC(C)=O)[C@@]3(C)C4=CC[C@@H](c5ccoc5)[C@]4(C)CC[C@@H]32)C1(C)C | < 10 | – | Non-toxic | > 20 | – | –
CC(=O)O[C@@H]1C[C@H]2C(C)(C)C(=O)C=C[C@]2(C)[C@H]2CC[C@]3(C)C(=CC[C@H]3[C@H]3COC(C)(C)[C@@H](O)[C@H](O)C3)[C@@]21C | < 10 | 69.8 | Non-toxic | > 20 | 6.7 | 0
C[C@@H](C[C@@H](O)[C@@H]1OC1(C)C)[C@@H]1CC[C@]2(C)C3=CC[C@H]4C(C)(C)[C@@H](O)CC[C@]4(C)[C@H]3CC[C@@]12C [DIHYDRONILOTICIN] | < 10 | – | Non-toxic | > 20 | – | –
C/C=C(\C)C(=O)O[C@H]1C[C@@H](OC(C)=O)[C@@]2(C(=O)OC)CO[C@H]3[C@@H](O)[C@@](C)([C@]45O[C@@]4(C)[C@@H]4C[C@H]5O[C@@H]5OC=C[C@@]54O)[C@H]4[C@]1(CO[C@]4(O)C(=O)OC)[C@@H]32 [AZADIRACHTIN A] | < 10 | 81.7 | Non-toxic | > 20 | 59.6 | 12.5
C=C1[C@@H]([C@@]2(C)[C@H](OC(C)=O)CC(=O)C(C)(C)[C@@H]2CC(=O)OC)[C@@H](OC(C)=O)[C@H](OC(=O)C(C)C)[C@@]2(C)[C@H](c3ccoc3)C[C@H]3O[C@]132 | < 10 | 81.7 | Non-toxic | > 20 | 61.8 | 60.8
C=C1[C@@H]([C@@]2(C)C=CC(=O)C(C)(C)[C@@H]2CC(=O)OC)[C@@H](OC(C)=O)[C@H](OC(=O)Cc2ccccc2)[C@@]2(C)[C@H](C3=CC(=O)OC3O)C[C@H]3O[C@]132 (some centres not stated) [TURRAPUBESIN E] | < 10 | < 50 | Non-toxic | > 20 | – | –
C=C1[C@@H]([C@@]2(C)C=CC(=O)C(C)(C)[C@@H]2CC(=O)OC)[C@@H](OC(C)=O)[C@H](OC(=O)C(C)C)[C@@]2(C)[C@H](C(=O)O)C[C@H]3O[C@]132 [TURRAPUBESIC ACID B] | < 10 | – | Non-toxic | > 20 | – | –
CO[C@H]1O[C@@H]([C@@H]2OC2(C)C)C[C@H]1[C@@H]1CC=C2[C@]3(C)[C@H](O)C[C@H]4C(C)(C)C(=O)C=C[C@]4(C)[C@H]3CC[C@]21C | < 10 | – | Non-toxic | 17.4 | – | –
C=C1[C@@H]([C@@]2(C)C=CC(=O)C(C)(C)[C@@H]2CC(=O)OC)[C@@H](OC(C)=O)[C@H](OC(=O)C(C)C)[C@@]2(C)[C@H](C3=CC(O)OC3=O)C[C@H]3O[C@]132 (some centres not stated) [TURRAPUBIN H] | < 10 | < 50 | Non-toxic | > 20 | – | –
C=C1[C@@H]([C@@]2(C)[C@H](OC(C)=O)CC(=O)C(C)(C)[C@@H]2CC(=O)OC)[C@@H](OC(C)=O)[C@H](OC(C)=O)[C@@]2(C)[C@H](c3ccoc3)C[C@H]3O[C@]132 [TURRAPUBIN A] | < 10 | 54.7 | Non-toxic | > 20 | 0.8 | 0
